Source: ChEMBL document CHEMBL1138683 (J Med Chem, 2004)

Legend:
[1] = tested on: Rattus norvegicus; test: Anticonvulsant activity after oral administration of 30 mg/kg dose after 1 hr in rats; + means 25% of the animals protected; assay type: functional, organism-based; design: dose 30 mg/kg
How it was run: (§1)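 Oral dosing of rats at a single dose, compound dissolved or suspended in 0.5% methylcellulose. Protection in the MES or scMet test checked 15 min, 30 min, 1 h, 2 h and 4 h after dosing. Scored as 25/50/75/100% of animals protected (+ to ++++), – for none.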

[2] = tested on: Mus musculus; test: Anti convulsant activity administered intra peritoneally to mouse at maximal electroshock test at 0.5 hr after the drug administered with dose of 100 mg/kg; 0/3= No of animals protected /No of animals tested; assay type: functional
[3] = Anti convulsant activity administered intra peritoneally to mouse for toxicity at 4 hr with dose of 300 mg/kg; 0/2= No of animals exhibiting toxicity /No of animals tested; assay type: organism-based; design: dose 300 mg/kg; details: in vivo, ip
[4] = Anti convulsant activity administered intra peritoneally to mouse for toxicity at 4 hr with dose of 30 mg/kg; 0/2= No of animals exhibiting toxicity /No of animals tested; assay type: organism-based; design: dose 30 mg/kg; details: in vivo, ip
[5] = Anti convulsant activity administered intra peritoneally to mouse for toxicity at 0.5 hr with dose of 100 mg/kg; 0/8= No of animals exhibiting toxicity /No of animals tested; assay type: organism-based; design: dose 100 mg/kg; details: in vivo, ip
[6] = Anti convulsant activity administered intra peritoneally to mouse for toxicity at 4 hr with dose of 100 mg/kg; 0/4= No of animals exhibiting toxicity /No of animals tested; assay type: organism-based; design: dose 100 mg/kg; details: in vivo, ip
[7] = tested on: Mus musculus; test: Anti convulsant activity administered intra peritoneally to mouse for subcutaneous metrazol test at 4 hr with dose of 300 mg/kg; 0/1= No of animals protected /No of animals tested; assay type: functional
[8] = tested on: Mus musculus; test: Anti convulsant activity administered intra peritoneally to mouse at maximal electroshock test at 4 hr after the drug administered with dose of 300 mg/kg; 0/1= No of animals protected /No of animals tested; assay type: functional
[9] = tested on: Mus musculus; test: Anti convulsant activity administered intra peritoneally to mouse at maximal electroshock test at 0.5 h after the drug administered with dose of 30 mg/kg; 0/1= No of animals protected /No of animals tested; assay type: functional
[10] = Anti convulsant activity administered intra peritoneally to mouse for toxicity at 0.5 hr with dose of 30 mg/kg; 0/4= No of animals exhibiting toxicity /No of animals tested; assay type: organism-based; design: dose 30 mg/kg; details: in vivo, ip
[11] = tested on: Mus musculus; test: Anti convulsant activity administered intra peritoneally to mouse for subcutaneous metrazol test at 0.5 h with dose of 300 mg/kg; 0/1= No of animals protected /No of animals tested; assay type: functional
[12] = tested on: Mus musculus; test: Anti convulsant activity administered intra peritoneally to mouse at maximal electroshock test at 0.5 hr after the drug administered with dose of 300 mg/kg; 1/1= No of animals protected /No of animals tested; assay type: functional
[13] = tested on: Mus musculus; test: Anti convulsant activity administered intra peritoneally to mouse at maximal electroshock test at 4 hr after the drug administered with dose of 100 mg/kg; 0/3= No of animals protected /No of animals tested; assay type: functional
[14] = tested on: Mus musculus; test: Anti convulsant activity administered intra peritoneally to mouse for subcutaneous metrazol test at 4 hr after the drug administered with dose of 100 mg/kg; 0/1= No of animals protected /No of animals tested; assay type: functional
[15] = Anti convulsant activity administered intra peritoneally to mouse for toxicity at 0.5 hr with dose of 300 mg/kg; 3/4= No of animals exhibiting toxicity /No of animals tested; assay type: organism-based; design: dose 300 mg/kg; details: in vivo, ip
[16] = tested on: Mus musculus; test: Anti convulsant activity administered intra peritoneally to mouse for subcutaneous metrazol test at 0.5 hr with dose of 30 mg/kg; 0/1= No of animals protected /No of animals tested; assay type: functional
[17] = tested on: Rattus norvegicus; test: Anticonvulsant activity after oral administration of 30 mg/kg dose after 15 min in rats; +means 25% of the animals protected; assay type: functional, organism-based; design: dose 30 mg/kg; how it was run: as §1
[18] = tested on: Mus musculus; test: Anti convulsant activity administered intra peritoneally to mouse at maximal electroshock test at 4 hr after the drug administered with dose of 30 mg/kg; 0/1= No of animals protected /No of animals tested; assay type: functional
[19] = tested on: Mus musculus; test: Anti convulsant activity administered intra peritoneally to mouse for subcutaneous metrazol test at 4 hr after the drug administered with dose of 30 mg/kg; 0/1= No of animals protected /No of animals tested; assay type: functional; details: route intraperitoneal
[20] = tested on: Rattus norvegicus; test: Anticonvulsant activity administered orally to rat for protective index of subcutaneous metrazol test; assay type: functional
[21] = tested on: Mus musculus; test: Anticonvulsant activity administered intra peritoneally to mouse for protective index of subcutaneous metrazol test; assay type: functional
[22] = tested on: Mus musculus; test: Anticonvulsant activity administered intra peritoneally to mouse for the protective index of toxicity by maximal electroshock test; T D50/ED50; assay type: functional
[23] = Anticonvulsant activity administered intra peritoneally to mouse for toxicity; details: in vivo, ip
[24] = tested on: Rattus norvegicus; test: Anticonvulsant activity administered orally to rat for the protective index of toxicity by maximal electroshock test; TD50/ED50; assay type: functional
[25] = Anti convulsant activity administered intra peritoneally to mouse for toxicity at 0.5 hr with dose of 300 mg/kg; 1/4= No of animals exhibiting toxicity /No of animals tested; assay type: organism-based; design: dose 300 mg/kg; details: in vivo, ip
[26] = tested on: Mus musculus; test: Anti convulsant activity administered intra peritoneally to mouse at maximal electroshock test at 0.5 h after the drug administered with dose of 300 mg/kg; 0/1= No of animals protected /No of animals tested; assay type: functional
[27] = tested on: Mus musculus; test: Anti convulsant activity administered intra peritoneally to mouse at maximal electroshock test at 4 hr after the drug administered with dose of 300 mg/kg; 1/1= No of animals protected /No of animals tested; assay type: functional
[28] = Anti convulsant activity administered intra peritoneally to mouse for subcutaneous metrazol test at 4 hr with dose of 300 mg/kg; 4/4= No of animals protected /No of animals tested; assay type: ADME, organism-based; design: dose 300 mg/kg
[29] = tested on: Rattus norvegicus; test: Anticonvulsant activity after oral administration of 30 mg/kg dose after 2 hr in rats; +means 25% of the animal is protected; assay type: functional, organism-based; design: dose 30 mg/kg; how it was run: as §1
[30] = tested on: Rattus norvegicus; test: Anticonvulsant activity after oral administration of 100 mg/kg dose after 2 hr in rats; ++means 50% of the animals protected; assay type: functional, organism-based; design: dose 100 mg/kg; how it was run: as §1
[31] = tested on: Rattus norvegicus; test: Anticonvulsant activity after oral administration of 30 mg/kg dose after 1 hr in rats;+ means 25% animals protected; assay type: functional, organism-based; design: dose 30 mg/kg; how it was run: as §1
[32] = tested on: Mus musculus; test: Anti convulsant activity administered intra peritoneally to mouse at maximal electroshock test at 0.5 hr after the drug administered with dose of 100 mg/kg; 2/3= No of animals protected /No of animals tested; assay type: functional
[33] = Toxicity after oral administration of 100 mg/kg dose in rats;++++ means 100% animals exhibited toxicity; assay type: organism-based; design: dose 100 mg/kg, route oral; details: rat, in vivo
How it was run: (§2)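 Rats dosed orally with compound dissolved or suspended in 0.5% methylcellulose (0.04 mL per 10 g body weight). Anticonvulsant protection (MES or scMet) and toxicity scored at 15 min, 30 min, 1 h, 2 h and 4 h after dosing. Graded in steps of 25% of animals protected or showing toxicity.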

[34] = tested on: Rattus norvegicus; test: Anticonvulsant activity after oral administration of 30 mg/kg dose after 15 min in rats; + means 25% of the animal protected; assay type: functional, organism-based; design: dose 30 mg/kg; how it was run: as §1
[35] = tested on: Mus musculus; test: Anti convulsant activity administered intra peritoneally to mouse at maximal electroshock test at 4 hr after the drug administered with dose of 100 mg/kg; 3/3= No of animals protected /No of animals tested; assay type: functional
[36] = Anti convulsant activity administered intra peritoneally to mouse for toxicity at 4 hr with dose of 300 mg/kg; 2/2= No of animals exhibiting toxicity /No of animals tested; assay type: organism-based; design: dose 300 mg/kg; details: in vivo, ip
[37] = tested on: Mus musculus; test: Anti convulsant activity administered intra peritoneally to mouse for subcutaneous metrazol test at 0.5 hr with dose of 100 mg/kg; 0/1= No of animals protected /No of animals tested; assay type: functional
[38] = Anti convulsant activity administered intra peritoneally to mouse for toxicity at 4 hr with dose of 100 mg/kg; 3/4= No of animals exhibiting toxicity /No of animals tested; assay type: organism-based; design: dose 100 mg/kg; details: in vivo, ip
[39] = tested on: Rattus norvegicus; test: Anticonvulsant activity after oral administration of 100 mg/kg dose after 30 min in rats; ++ means 50% animals protected; assay type: functional, organism-based; design: dose 100 mg/kg; how it was run: as §1
[40] = tested on: Rattus norvegicus; test: Anticonvulsant activity after oral administration of 223 mg/kg dose after 1 hr in rats; ++++ means 100% of the animals protected; assay type: functional, organism-based; design: dose 223 mg/kg; how it was run: as §1
[41] = tested on: Rattus norvegicus; test: Anticonvulsant activity after oral administration of 30 mg/kg dose after 4 hr in rats; - means 25% of the animal protected; assay type: functional, organism-based; design: dose 30 mg/kg
[42] = Toxicity after oral administration of 50 mg/kg dose in rats; ++ means 50% of the animals exhibiting toxicity; assay type: organism-based; design: dose 50 mg/kg, route oral; details: rat, in vivo; how it was run: as §2
[43] = Anti convulsant activity administered intra peritoneally to mouse for toxicity at 0.5 hr with dose of 300 mg/kg; 4/4= No of animals exhibiting toxicity /No of animals tested; assay type: organism-based; design: dose 300 mg/kg; details: in vivo, ip
[44] = tested on: Rattus norvegicus; test: Anticonvulsant activity administered orally to rat at maximal electro shock test; the interval in parenthesis stands for 95% confidence interval; assay type: functional; details: po
[45] = tested on: Mus musculus; test: Anticonvulsant activity administered intra peritoneally to mouse at maximal electro shock test; the interval in parenthesis stands for 95% confidence interval; assay type: functional
[46] = Anticonvulsant activity administered orally to rat for toxicity; details: in vivo, po
[47] = tested on: Rattus norvegicus; test: Anticonvulsant activity administered orally to rat for the protective index of toxicity by maximal electroshock test; T D50/ED50; assay type: functional
[48] = tested on: Rattus norvegicus; test: Anticonvulsant activity administered orally to rat at subcutaneous metrazol test; assay type: functional
[49] = tested on: Mus musculus; test: Anticonvulsant activity administered intra peritoneally to mouse at subcutaneous metrazol test; assay type: functional; details: sc

| SMILES | Activity [2] | Toxicity [3] | Toxicity [4] | Toxicity [5] | Toxicity [6] | Activity [7] | Activity [8] | Activity [9] | Toxicity [10] | Activity [11] | Activity [12] | Activity [13] | Activity [14] | Activity [16] | Activity [18] | Activity [19] | Activity [20] | Activity [21] | Ratio [22] | Activity [27] | other results |
| --- | --- | --- | --- | --- | --- | --- | --- | --- | --- | --- | --- | --- | --- | --- | --- | --- | --- | --- | --- | --- | --- |
| CC(O)CNC(=O)C1C(C)(C)C1(C)C (stereo not given) | 0 | 0 | 0 | 0 | 0 | 0 | 0 | 0 | 0 | 0 | 1 | 0 | 0 | 0 | 0 | 0 |  |  |  |  | Activity [1]: 25% of the animals protected; Toxicity [15]: 3; Activity [17]: 25% of the animals protected |
| CNC(=O)C1C(C)(C)C1(C)C |  |  |  |  |  |  |  |  |  |  |  |  |  |  |  |  | 3.6 | 3.9 | 1.6 |  | TD50 [23]: 153 mg/kg; Ratio [24]: 2 |
| CC1(C)C(C(=O)NO)C1(C)C | 0 | 0 | 0 | 0 | 0 | 0 | 0 | 0 | 0 | 0 |  | 0 | 0 | 0 | 0 | 0 |  |  |  |  | Toxicity [25]: 1; Activity [26]: 0 |
| CC1(C)C(C(=O)NC(N)=S)C1(C)C |  |  | 0 | 0 |  | 0 |  | 0 | 0 | 0 | 1 |  | 0 | 0 | 0 | 0 |  |  |  | 1 | Toxicity [28]: 4; Activity [29]: 25% animals protected; Anticonvulsant Activity [30]: 50% of the animals protected; Activity [31]: 25% animals protected; Activity [32]: 2; Toxicity [33]: 100% animals exhibited toxicity; Activity [34]: 25% animals protected; Activity [35]: 3; Toxicity [36]: 2; Activity [37]: 0; Toxicity [38]: 3; Activity [39]: 25% animals protected |
| CCNC(=O)C1C(C)(C)C1(C)C | 0 |  | 0 | 0 | 0 | 0 |  | 0 | 0 | 1 | 1 | 0 | 0 | 0 | 0 | 0 |  |  |  | 1 | Activity [40]: 100% of the animals protected; Activity [41]: 100% of the animals protected; Toxicity [42]: 50% of the animals exhibiting toxicity; Toxicity [36]: 2; Activity [37]: 0; Toxicity [43]: 4 |
| CC1(C)C(C(=O)NCC(N)=O)C1(C)C |  |  |  |  |  |  |  |  |  |  |  |  |  |  |  |  | -2 | 2.3 | 1.5 |  | ED50 [44]: 82 mg/kg; ED50 [45]: 173 mg/kg; TD50 [46]: > 500 mg/kg; Activity [47]: >6.1; ED50 [48]: > 250 mg/kg; ED50 [49]: 115 mg/kg |
